{"data": "Results gathered from unrelated publications", "note": "Each line is one published result; the experiments were not run side by side. pIC50: −log10 of the molar value."}
{"SMILES": "CC(C)C[C@H](NC(=O)[C@H](Cc1ccccc1)NC(=O)c1cnccn1)B(O)O", "cell line": "MP46", "read-out": "cell growth or viability", "technique": "ATP luminescence", "time": "72 h", "pIC50": 8.45}
{"SMILES": "Cc1cccc(C)c1NC(=O)CN1CCCC1=O", "cell line": "HepaRG", "read-out": "reactive oxygen species", "action": "inhibitor", "time": "16 h", "pIC50": 5.23}
{"SMILES": "O=[N+]([O-])c1ccc(Sc2cccc[n+]2[O-])c2nonc12", "cell line": "MP46", "read-out": "cell growth or viability", "technique": "ATP luminescence", "time": "72 h", "pIC50": 5.55}
{"SMILES": "O=C(CSc1nc2ccccc2s1)N/N=C/c1ccc(OCC(=O)Nc2ccc(Br)cc2)cc1", "cell line": "CAPAN-1", "read-out": "cell growth or viability", "technique": "MTS", "time": "72 h", "pIC50": 4.99}
{"SMILES": "CC(=O)N1c2ccc(-c3ccc(C(=O)O)cc3)cc2[C@H](Nc2ccc(Cl)cc2)C[C@@H]1C", "cell line": "MP46", "read-out": "cell growth or viability", "technique": "ATP luminescence", "time": "72 h", "pIC50": 6.98}
{"SMILES": "Cc1cc2c(C(=O)O)cccc2n1-c1nc2c(c(NCc3ccccc3)n1)CCCN2", "cell line": "SW-620", "read-out": "cell growth or viability", "time": "72 h", "pIC50": 5.68}
{"SMILES": "Cc1[nH]c2ccccc2c1CCNCc1ccc(/C=C/C(=O)NO)cc1", "cell line": "MP46", "read-out": "cell growth or viability", "technique": "ATP luminescence", "time": "72 h", "pIC50": 7.56}
{"SMILES": "COC(=O)Nc1nc2ccc(C(=O)c3cccs3)cc2[nH]1", "cell line": "HepaRG", "read-out": "reactive oxygen species", "action": "inhibitor", "time": "16 h", "pIC50": 5.02}
{"SMILES": "CC1(P2(=O)CCCCC2)C=CCC=C1", "cell line": "SW-620", "read-out": "cell growth or viability", "technique": "MTT", "time": "72 h", "pIC50": "< 4.00"}
{"SMILES": "COc1cc(C2C3=C(COC3=O)N(CCO)c3cc4c(cc32)CCC4)cc(OC)c1OC (centres unmarked)", "cell line": "SUM159", "read-out": "cell growth or viability", "technique": "ATP luminescence", "time": "48 h", "pIC50": 6.62}
{"SMILES": "Cc1noc2c1-c1ccc(-c3cnn(C)c3)cc1C(c1ccc(Cl)cc1)=N[C@H]2CC(N)=O", "cell line": "MP46", "read-out": "cell growth or viability", "technique": "ATP luminescence", "time": "72 h", "pIC50": 6.61}
{"SMILES": "c1ccc(Oc2ccc(Nc3c4c(nc5ccccc35)CCC4)cc2)cc1", "cell line": "THP-1", "read-out": "cell growth or viability", "time": "72 h", "pIC50": 4.74}
{"SMILES": "O=P1(C2CCCCC2)CCCCC1", "cell line": "SW-620", "read-out": "cell growth or viability", "technique": "MTT", "time": "72 h", "pIC50": 4.79}
{"SMILES": "N#Cc1ccc(-c2cc(COc3cc(=O)oc4ccccc34)on2)cc1", "cell line": "CAPAN-1", "read-out": "cell growth or viability", "technique": "MTS", "time": "72 h", "pIC50": "< 4.00"}
{"SMILES": "COc1cc([C@@H]2c3cc4c(cc3[C@@H](O[C@@H]3O[C@@H]5CO[C@@H](C)O[C@H]5[C@H](O)[C@H]3O)[C@H]3COC(=O)[C@H]23)OCO4)cc(OC)c1O", "cell line": "CAPAN-1", "read-out": "cell growth or viability", "technique": "MTS", "time": "72 h", "pIC50": 6.62}
{"SMILES": "N#Cc1ccc(-c2cc(COc3cc(C(F)(F)F)nc4ccccc34)on2)cc1", "cell line": "CAPAN-1", "read-out": "cell growth or viability", "technique": "MTS", "time": "72 h", "pIC50": 4.65}
{"SMILES": "COc1ccc(Nc2ncnc3c2ncn3Cc2ccc(C(=O)Nc3ccccc3N)cc2)cc1", "cell line": "THP-1", "read-out": "cell growth or viability", "technique": "MTT", "time": "72 h", "pIC50": 6.03}
{"SMILES": "Cc1noc(C)c1-c1cc(C(O)(c2ccccn2)c2ccccn2)c2nc(C3CC3)[nH]c2c1", "cell line": "MP46", "read-out": "cell growth or viability", "technique": "ATP luminescence", "time": "72 h", "pIC50": 7.15}
{"SMILES": "N#Cc1ccc(-c2cc(CNc3cccc4cccnc34)on2)cc1", "cell line": "CAPAN-1", "read-out": "cell growth or viability", "technique": "MTS", "time": "72 h", "pIC50": 4.88}
{"SMILES": "CONC(=O)c1cccc2c1cc(C)n2-c1nc2c(c(NCc3ccccc3)n1)CCCN2", "cell line": "SW-620", "read-out": "cell growth or viability", "time": "72 h", "pIC50": 5.64}
{"SMILES": "O=c1cc(OCc2cc(-c3ccc(Cl)cc3Cl)no2)c2ccccc2o1", "cell line": "CAPAN-1", "read-out": "cell growth or viability", "technique": "MTS", "time": "72 h", "pIC50": 4.10}
{"SMILES": "O=C(NO)c1ccc(Cn2cnc3c(Nc4ccc(F)c(Cl)c4)ncnc32)cc1", "cell line": "THP-1", "read-out": "cell growth or viability", "technique": "MTT", "time": "72 h", "pIC50": 5.79}
{"SMILES": "CCOc1ccc(Nc2c3c(nc4ccccc24)CCC3)cc1", "cell line": "THP-1", "read-out": "cell growth or viability", "time": "72 h", "pIC50": 4.73}
{"SMILES": "O=C(CSc1nc2ccccc2s1)N/N=C/c1ccc(OCC(=O)Nc2cccc(Cl)c2)cc1", "cell line": "CAPAN-1", "read-out": "cell growth or viability", "technique": "MTS", "time": "72 h", "pIC50": 4.74}
{"SMILES": "FC(F)(F)c1cc(OCc2cc(-c3ccccc3)no2)c2ccccc2n1", "cell line": "CAPAN-1", "read-out": "cell growth or viability", "technique": "MTS", "time": "72 h", "pIC50": 5.13}
{"SMILES": "O=C(NO)c1ccc(Cn2cnc3c(Nc4cccc([N+](=O)[O-])c4)ncnc32)cc1", "cell line": "THP-1", "read-out": "cell growth or viability", "technique": "MTT", "time": "72 h", "pIC50": 6.28}
{"SMILES": "O=c1cc(OCc2cc(-c3ccccn3)no2)c2ccccc2o1", "cell line": "CAPAN-1", "read-out": "cell growth or viability", "technique": "MTS", "time": "72 h", "pIC50": "< 4.00"}
{"SMILES": "CC(C)(C)c1cc(/C=C2\\SC(N)=NC2=O)cc(C(C)(C)C)c1O", "cell line": "HepaRG", "read-out": "reactive oxygen species", "action": "inhibitor", "time": "16 h", "pIC50": 6.08}
{"SMILES": "FC(F)(F)c1ccc(-c2cc(COc3cc(C(F)(F)F)nc4ccccc34)on2)cc1", "cell line": "CAPAN-1", "read-out": "cell growth or viability", "technique": "MTS", "time": "72 h", "pIC50": "< 4.00"}
{"SMILES": "COc1nnc2ccc(N3CCC(c4ccc(OCCN5CCN(C)C(=O)[C@H]5C)cc4)CC3)nn12", "cell line": "MP46", "read-out": "cell growth or viability", "technique": "ATP luminescence", "time": "72 h", "pIC50": 7.17}
{"SMILES": "FC(F)(F)c1ccc(-c2cc(CNc3cccc4cccnc34)on2)cc1", "cell line": "CAPAN-1", "read-out": "cell growth or viability", "technique": "MTS", "time": "72 h", "pIC50": 4.70}
{"SMILES": "Nc1ccccc1NC(=O)c1ccc(Cn2cnc3c(Nc4ccc(Cl)cc4)ncnc32)cc1", "cell line": "THP-1", "read-out": "cell growth or viability", "technique": "MTT", "time": "72 h", "pIC50": 6.32}
